This is an account of results in ChEMBL document CHEMBL3526048, “In vitro metabolism of rivoglitazone, a novel peroxisome proliferator-activated receptor γ agonist, in rat, monkey, and human liver microsomes and freshly isolated hepatocytes” (Drug Metab Dispos, 2011).

Series [1] concerns the target T1, Cytochrome P450 2C19 (Homo sapiens, UniProt P33261). Kind of series: Activity of human CYP2C19 expressed in microsomes isolated from baculovirus infected insect cell assessed as enzyme-mediated 5-(4-((6-methoxy-1H-benzo[d]imidazol-2-yl)methoxy)benzyl)thiazolidine-2,4-dione formation at 20 uM after 2 hrs by radio-HPLC/LC-MS/MS analysis in presence of NADPH-generating system and NADPH-generating system/SAM. The series is classed as ADME. The gist of the method: (§1)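 Baculovirus/insect-cell microsomes expressing single human CYPs, 1 mg/ml protein, with 50 mM potassium phosphate (pH 7.4) or 100 mM Tris-HCl (pH 7.5). NADPH-generating system: 2 mM NADP⁺, 20 mM glucose 6-phosphate, 2 units/ml G6PDH, 10 mM MgCl₂. [¹⁴C]rivoglitazone at 20 μM, 2 h at 37°C with shaking. Control used insect-cell control supersomes. Stopped with acetonitrile; supernatant concentrated under nitrogen; metabolites analysed by radio-HPLC, LC-MS and LC-MS/MS.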

The test system of series [2] is Liver microsome. Description: Drug metabolism in Sprague-Dawley rat liver microsomes assessed as formation of 2-hydroxy-3-(4-((6-methoxy-1-methyl-1H-benzo[d]imidazol-2-yl)methoxy)phenyl)propanamide at 20 uM after 2 hrs by radio-HPLC/LC-MS/MS analysis in presence of NADPH-generating system and NADPH-generating system/SAM. The series is classed as ADME.
The target in series [3] is T2, Cytochrome P450 3A5 (Homo sapiens, UniProt P20815). Kind of series: Activity of human CYP3A5 expressed in microsomes isolated from baculovirus infected insect cell assessed as enzyme-mediated (2S,3S,4S,5R,6R)-6-((1-carboxy-2-(4-((6-methoxy-1-methyl-1H-benzo[d]imidazol-2-yl)methoxy)phenyl)ethylthio)carbonylamino)-3,4,5-trihydroxytetrahydro-2H-pyran-2-carboxylic acid formation at 20 uM after 2 hrs by radio-HPLC/LC-MS/MS analysis in presence of NADPH-generating system/SAM. The class given is ADME.

Series [4] deals with T3, Cytochrome P450 2C9 (Homo sapiens, UniProt P11712). Description: Activity of human CYP2C9 expressed in microsomes isolated from baculovirus infected insect cell assessed as enzyme-mediated 3-(4-((6-methoxy-1-methyl-1H-benzo[d]imidazol-2-yl)methoxy)phenyl)-2-(methylthio)propanamide formation at 20 uM after 2 hrs by radio-HPLC/LC-MS/MS analysis in presence of NADPH-generating system/SAM. The class given is ADME.

The nature of series [5]: Drug metabolism in po dosed monkey liver microsomes assessed as formation of 5-(4-((6-methoxy-1H-benzo[d]imidazol-2-yl)methoxy)benzyl)thiazolidine-2,4-dione. The series is classed as ADME, Macaca mulatta. To be noted: rhesus monkey.
Series [6] deals with Liver microsome. Kind of series: Drug metabolism in Sprague-Dawley rat liver microsomes assessed as formation of 3-(4-((6-methoxy-1-methyl-1H-benzo[d]imidazol-2-yl)methoxy)phenyl)-2-(methylthio)propanoic acid at 20 uM after 2 to 4 hrs by radio-HPLC/LC-MS/MS analysis in presence of NADPH-generating system/SAM and UDPGA/SAM. The class given is ADME. (In general: Microsomes from liver hold many membrane-bound enzymes, among them those of drug oxidation.)

Series [7] concerns Liver microsome. Kind of series: Drug metabolism in human liver microsomes assessed as formation of 5-hydroxy-5-(4-((6-methoxy-1-methyl-1H-benzo[d]imidazol-2-yl)methoxy)benzyl)thiazolidine-2,4-dione at 20 uM after 2 hrs by radio-HPLC/LC-MS/MS analysis in presence of NADPH-generating system and NADPH-generating system/SAM. The class given is ADME.
Series [8] has as its target T4, UDP-glucuronosyltransferase 1A8 (Homo sapiens, UniProt Q9HAW9).
T4 sequence (Q9HAW9 whole entry): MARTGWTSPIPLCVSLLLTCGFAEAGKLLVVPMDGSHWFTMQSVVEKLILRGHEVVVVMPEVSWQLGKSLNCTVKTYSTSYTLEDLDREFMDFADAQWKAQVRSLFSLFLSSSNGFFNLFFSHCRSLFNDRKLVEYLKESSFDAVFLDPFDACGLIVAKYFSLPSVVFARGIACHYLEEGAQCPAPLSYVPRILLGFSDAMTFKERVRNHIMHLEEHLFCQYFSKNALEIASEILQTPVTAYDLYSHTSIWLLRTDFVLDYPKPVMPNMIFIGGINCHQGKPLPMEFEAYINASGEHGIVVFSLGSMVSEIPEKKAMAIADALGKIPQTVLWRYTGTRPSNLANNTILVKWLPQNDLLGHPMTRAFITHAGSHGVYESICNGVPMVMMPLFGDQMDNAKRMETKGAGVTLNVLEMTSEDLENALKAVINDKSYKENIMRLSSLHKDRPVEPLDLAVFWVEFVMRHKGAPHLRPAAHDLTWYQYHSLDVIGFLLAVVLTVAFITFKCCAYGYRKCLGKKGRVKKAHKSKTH
Description: Activity of human UGT1A8 expressed in microsomes isolated from baculovirus infected insect cell assessed as enzyme-mediated (2S,3S,4S,5R,6R)-3,4,5-trihydroxy-6-(5-(4-((6-methoxy-1-methyl-1H-benzo[d]imidazol-2-yl)methoxy)benzyl)-2,4-dioxothiazolidin-3-yl)tetrahydro-2H-pyran-2-carboxylic acid formation at 20 uM after 4 hrs by radio-HPLC/LC-MS/MS analysis in presence of UDPGA. The series is classed as ADME.

Series [9] concerns the target T2, Cytochrome P450 3A5. Description: Activity of human CYP3A5 expressed in microsomes isolated from baculovirus infected insect cell assessed as enzyme-mediated 5-(4-((6-hydroxy-1-methyl-1H-benzo[d]imidazol-2-yl)methoxy)benzyl)thiazolidine-2,4-dione formation at 20 uM after 2 hrs by radio-HPLC/LC-MS/MS analysis in presence of NADPH-generating system and NADPH-generating system/SAM. The class given is ADME. The gist of the method:
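cDNA-expressed human CYP3A5 in baculovirus-insect-cell microsomes (1 mg/ml protein) was incubated with [¹⁴C]rivoglitazone (20 μM) in 50 mM potassium phosphate (pH 7.4) or 100 mM Tris-HCl (pH 7.5). NADPH-generating system: 2 mM NADP⁺, 20 mM glucose 6-phosphate, 2 units/ml G6PDH, 10 mM MgCl₂. Incubation ran 2 h at 37°C with shaking; insect-cell control supersomes served as control. Acetonitrile stop, supernatant concentrated, then radio-HPLC, LC-MS and LC-MS/MS.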

Series [10] addresses T3, Cytochrome P450 2C9. Description: Activity of human CYP2C9 expressed in microsomes isolated from baculovirus infected insect cell assessed as enzyme-mediated 5-(4-((6-methoxy-1H-benzo[d]imidazol-2-yl)methoxy)benzyl)thiazolidine-2,4-dione formation at 20 uM after 2 hrs by radio-HPLC/LC-MS/MS analysis in presence of NADPH-generating system and NADPH-generating system/SAM. The class given is ADME.

Series [11] has as its target T1, Cytochrome P450 2C19. Kind of series: Activity of human CYP2C19 expressed in microsomes isolated from baculovirus infected insect cell assessed as enzyme-mediated compound formation treated with [14C]-rivoglitazone at 20 uM after 2 hrs by radio-HPLC/LC-MS/MS analysis in presence of NADPH-generating system. The class given is ADME. The gist of the method: as §1

Each structure is given as a SMILES string.

T3 sequence (P11712 whole entry): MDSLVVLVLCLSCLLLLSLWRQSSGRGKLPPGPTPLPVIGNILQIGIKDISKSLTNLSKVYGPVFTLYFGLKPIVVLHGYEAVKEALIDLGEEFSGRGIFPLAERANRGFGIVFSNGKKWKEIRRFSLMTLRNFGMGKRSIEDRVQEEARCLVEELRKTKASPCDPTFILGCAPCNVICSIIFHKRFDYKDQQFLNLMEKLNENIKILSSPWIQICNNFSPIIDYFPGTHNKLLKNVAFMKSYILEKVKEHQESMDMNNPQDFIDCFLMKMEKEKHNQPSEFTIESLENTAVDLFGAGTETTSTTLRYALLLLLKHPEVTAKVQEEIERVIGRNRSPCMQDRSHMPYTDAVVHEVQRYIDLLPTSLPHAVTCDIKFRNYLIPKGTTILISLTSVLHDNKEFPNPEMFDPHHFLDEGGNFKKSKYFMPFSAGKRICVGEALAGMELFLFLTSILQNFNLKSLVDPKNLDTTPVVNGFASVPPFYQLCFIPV
T1 sequence (P33261 whole entry): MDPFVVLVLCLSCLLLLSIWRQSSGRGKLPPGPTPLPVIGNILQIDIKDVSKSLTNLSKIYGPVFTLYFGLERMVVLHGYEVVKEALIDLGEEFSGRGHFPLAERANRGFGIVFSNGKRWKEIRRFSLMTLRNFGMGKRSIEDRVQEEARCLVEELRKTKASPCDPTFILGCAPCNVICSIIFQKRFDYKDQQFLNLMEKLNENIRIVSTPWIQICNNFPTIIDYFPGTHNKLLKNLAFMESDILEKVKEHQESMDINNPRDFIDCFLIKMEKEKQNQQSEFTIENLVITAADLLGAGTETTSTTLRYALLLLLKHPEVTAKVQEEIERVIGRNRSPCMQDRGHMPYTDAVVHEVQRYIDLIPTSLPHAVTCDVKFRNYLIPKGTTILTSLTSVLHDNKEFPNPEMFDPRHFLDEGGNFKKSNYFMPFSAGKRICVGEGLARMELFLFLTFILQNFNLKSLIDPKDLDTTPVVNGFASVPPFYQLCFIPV
T2 sequence (P20815 whole entry): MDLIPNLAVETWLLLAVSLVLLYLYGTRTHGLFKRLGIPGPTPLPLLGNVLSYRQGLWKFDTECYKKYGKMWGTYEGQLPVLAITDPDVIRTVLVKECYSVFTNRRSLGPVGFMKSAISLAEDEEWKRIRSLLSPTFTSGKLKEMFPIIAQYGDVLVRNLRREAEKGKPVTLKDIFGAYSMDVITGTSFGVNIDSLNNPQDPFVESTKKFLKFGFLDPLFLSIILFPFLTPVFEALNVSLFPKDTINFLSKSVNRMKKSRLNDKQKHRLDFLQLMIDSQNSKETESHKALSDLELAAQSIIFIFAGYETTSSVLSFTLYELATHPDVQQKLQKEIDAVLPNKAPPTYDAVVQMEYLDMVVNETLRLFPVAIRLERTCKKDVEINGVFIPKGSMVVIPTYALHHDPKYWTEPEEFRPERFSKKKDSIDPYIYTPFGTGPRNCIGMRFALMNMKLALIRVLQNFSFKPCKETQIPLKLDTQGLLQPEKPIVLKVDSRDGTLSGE

For `COc1ccc2nc(COc3ccc(C[14CH]4SC(=O)NC4=O)cc3)n(C)c2c1.Cl` (racemic), the Drug metabolism result on Cytochrome P450 2C19 [1] is “metabolite_detected”; in the series with Liver microsome [2] it was “metabolite_detected”; on Cytochrome P450 3A5 [3] it was “metabolite_not_detected”; at Cytochrome P450 2C9 [4] it was “metabolite_not_detected”; in series [5], “metabolite_detected”; with Liver microsome [6] it was “metabolite_detected”. For the same molecule, the Drug metabolism entry in the series on Liver microsome [7] is listed as “metabolite_detected”; in series [8], “metabolite_not_detected”; on Cytochrome P450 3A5 [9], “metabolite_detected”; at Cytochrome P450 2C9 [10] it was “metabolite_detected”.

In the case of `COc1ccc2nc(COc3ccc(CC(S)C(=O)O)cc3)n(C)c2c1` (stereo unspecified), the Drug metabolism result at Cytochrome P450 2C19 [11] is given as “metabolite_detected”.
